Data published in ChEMBL document CHEMBL1121461, “Synthesis and diuretic profile of 3-(3-amino-1,2,4-oxadiazol-5-yl)-5-chloro-2,6-pyrazinediamine, an amiloride-type diuretic” (J Med Chem, 1980).
Where “and” joins values, the source holds several entries; their conditions need not be identical. Identical values can stand only once.

Experiments:
Rattus norvegicus [1] = assay: Compound was tested for diuretic activity against peroral dose of 25 mg/kg in rat; assay type: ADME, organism-based, Urine; set-up: dose 25 mg/kg, route oral; conditions: in vivo, po
How it was run: (§1)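 Rats, four per group (eight in one case), given oral 50 mL/kg 0.2% NaCl load together with test agent by mouth; placed in metabolism cages, urine collected 3 h. Urine volume expressed as % of load; total Na+ and K+ (mequiv × 100) in the 3-h sample by flame photometry. Vehicle controls run alongside; significance p < 0.05, p < 0.01.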

Rattus norvegicus [2] = organism: Rattus norvegicus; assay: Compound was tested for diuretic activity in potassium content of the 3-h sample was measured by flame photometry in rat; assay type: ADME, organism-based, Urine; conditions: in vivo
How it was run: (§2)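 Rats, four per dose group, given oral 0.2% NaCl load (50 mL/kg) together with test agent orally; placed in metabolism cages, urine collected 3 h. Na+ and K+ content of the 3-h sample by flame photometry; output as % of load and total mequiv × 100, compared against concurrent controls.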

Rattus norvegicus [3] = assay: Compound was tested for diuretic activity against peroral dose of 10 mg/kg in rat; assay type: ADME, organism-based, Urine; set-up: dose 10 mg/kg, route oral; conditions: in vivo, po; how it was run: as §2
[4] = Compound was tested for diuretic activity in sodium content of the 3-h sample was measured by flame photometry; assay type: ADME, Urine; set-up: unit not given beside the values; how it was run: as §1
Rattus norvegicus [5] = assay: Compound was tested for diuretic activity against peroral dose of 100 mg/kg in rat; assay type: ADME, organism-based, Urine; set-up: dose 100 mg/kg, route oral; conditions: in vivo, po; how it was run: as §1
Canis familiaris [6] = assay: Compound was tested for diuretic activity in urine volume in dogs at a dose of 5 mg/kg; assay type: ADME, organism-based, Canis lupus familiaris; set-up: dose 5 mg/kg; conditions: dog, in vivo
How it was run: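 Six normotensive trained dogs (10.2-17.9 kg), each given a placebo control test before each run. Oral dosing, then 100 mL normal saline injected subcutaneously. Bladder emptied by catheter at onset and 2, 4, 6 h after dosing; dogs in metabolism cages. Total urine volume recorded; Na+ and K+ of an aliquot by flame photometry.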

Rattus norvegicus [7] = assay: Compound was tested for diuretic activity against peroral dose of 5 mg/kg in rat; assay type: ADME, organism-based, Urine; set-up: dose 5 mg/kg, route oral; conditions: in vivo, po; how it was run: as §1
Rattus norvegicus [8] = organism: Rattus norvegicus; assay: Compound was tested for diuretic activity in sodium content of the 3-h sample was measured by flame photometry in rat; assay type: ADME, organism-based, Urine; set-up: unit not given beside the values; conditions: in vivo; how it was run: as §1
Rattus norvegicus [9] = assay: Compound was tested for diuretic activity against peroral dose of 50 mg/kg in rat; assay type: ADME, organism-based, Urine; set-up: dose 50 mg/kg, route oral; conditions: in vivo, po; how it was run: as §1
Canis familiaris [10] = organism: Canis familiaris; assay: Compound was tested for diuretic activity in urine volume in dog; assay type: ADME, organism-based, Canis lupus familiaris; conditions: in vivo
How it was run: (§3)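 Six normotensive trained dogs (10.2-17.9 kg; five for 10 mg/kg runs), oral dosing at 5 or 10 mg/kg, each preceded by placebo control test. Normal saline 100 mL given subcutaneously right after dosing. Bladder emptied by catheter at onset and 2, 4, 6 h; kept in metabolism cages; total urine volume recorded, Na+ and K+ of aliquot by flame photometry.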

[11] = Compound was tested for diuretic activity in potassium content of the 3-h sample was measured by flame photometry; assay type: ADME, Urine; how it was run: as §1
Canis familiaris [12] = organism: Canis familiaris; assay: Compound was tested for diuretic activity urine volume in dog; assay type: ADME, organism-based, Canis lupus familiaris; conditions: in vivo; how it was run: as §3

SMILES	Load (Rattus norvegicus [1]) [%]	Diuretic activity (Rattus norvegicus [2])	Load (Rattus norvegicus [3])	Diuretic activity [4]	Load (Rattus norvegicus [5]) [%]	Load (Canis familiaris [6])	Load (Rattus norvegicus [7]) [%]	Diuretic activity (Rattus norvegicus [8])	Load (Rattus norvegicus [9])	urine vol (Canis familiaris [10]) [%]	Diuretic activity [11]	urine vol (Canis familiaris [12]) [%]
Nc1noc(-c2nc(Cl)c(N)nc2N)n1	93.3	1.1 and 2 and 1.8 and 1.9 and 2.1	88.8% and 96.9%	23.5 and 21.2 and 40	100.4	91% and 76.8%	81.1	24.7 and 33.8 and 42.7 and 41.6	103% and 83.9%			
Cl.N=C(N)NC(=O)c1nc(Cl)c(N)nc1N.O.O [AMILORIDE HYDROCHLORIDE]	82.1	1.5 and 1.7 and 1.6 and 1.1	96.8%	33.6 and 24.9 and 27.9 and 32.9	59.7		94	38 [middle of 4 runs]	64.9% and 76.2%	91.2	1.1 and 1.4 and 1.7	88.2
